From publication PMC5678849 (Kidney International Reports, 2017)
Where two headings read alike, the source gives them in different places. Marks after values point to notes of the source that are not given here.

What was measured:
[1] = Plasma etelcalcetide pharmacokinetics, single-dose study; format: in vivo, human (Japanese hemodialysis patients with SHPT); details: human, iv
Outline: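 Japanese hemodialysis patients (≥20 y) with SHPT, iPTH ≥ 300 pg/ml and cCa ≥ 9.0 mg/dl, randomized 2:1 to drug or placebo in cohorts of 6. A single i.v. injection (5, 10 or 20 mg) was given via the venous blood line after dialysis. Plasma drug was measured by LC/MS/MS. Cmax and AUClast (to the last quantifiable point before the next hemodialysis) were derived per subject by noncompartmental analysis and reported as mean ± SD.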

[2] = Plasma etelcalcetide pharmacokinetics, multiple-dose study; format: in vivo, human (Japanese hemodialysis patients with SHPT); details: for AUC(0-t) / Cmax: human, plasma, iv; for AUC(0-t): AUClast
Outline: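 Two cohorts of 11 hemodialysis patients with SHPT, randomized 8:3 to drug or placebo. Plasma drug was measured by LC/MS/MS, with samples taken before each dialysis. Per-subject noncompartmental Cmax and AUClast were compared for the day 1 and day 27 injections. Values are geometric mean (95% CI).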

[3] = tested on: serum intact parathyroid hormone (iPTH); assay: Serum iPTH change, single-dose study; format: in vivo, human (Japanese hemodialysis patients with SHPT); details: for serum iPTH, mean maximum change from the baseline: mean ± SD, n = 4
Outline: (§1)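 Japanese hemodialysis patients with SHPT received a single 5, 10 or 20 mg i.v. injection, or placebo, via the venous blood line after dialysis. Active groups had n = 4; placebo was pooled across cohorts. Serum iPTH, albumin-corrected Ca and P were measured by a central laboratory. Data are percent change from baseline over time, with mean maximum change from baseline, reported descriptively as mean ± SD.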

[4] = tested on: serum intact parathyroid hormone (iPTH); assay: Serum iPTH change, multiple-dose study; format: in vivo, human (Japanese hemodialysis patients with SHPT); details: mean ± SD; for serum iPTH, percent change 30 minutes after injection / serum iPTH, percent change from baseline on day 3: multiple-dose study; for serum iPTH, percent change 30 minutes after injection: first injection, n = 8
Outline: (§2)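 Blood was drawn before each dialysis, plus serial samples after the day 1 and day 27 injections. Serum iPTH, BAP, TRACP-5b and FGF23 were measured centrally. Data are percent change from baseline, mean ± SD.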

[5] = tested on: serum albumin-corrected calcium (cCa); assay: Serum cCa change, single-dose study; format: in vivo, human (Japanese hemodialysis patients with SHPT); details: mean ± SD, n = 4
Outline: as §1

[6] = tested on: serum albumin-corrected calcium (cCa); assay: Serum cCa change, multiple-dose study; format: in vivo, human (Japanese hemodialysis patients with SHPT); details: mean ± SD
Outline: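 Randomized, double-blind, placebo-controlled, 16 centres. Patients: ≥20 y, hemodialysis 3×/week ≥90 days, iPTH ≥ 300 pg/ml, cCa ≥ 9.0 mg/dl, dialysate Ca ≥2.25 mEq/l. Blood taken before each dialysis; follow-up to day 55. Serum cCa measured centrally; percent change from baseline at day 55 or withdrawal.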

[7] = tested on: serum P; assay: Serum phosphorus change; format: in vivo, human (Japanese hemodialysis patients with SHPT); details: for serum P, percent change from the baseline at the end of the treatment or withdrawal: mean ± SD
[8] = tested on: BAP, TRACP-5b, FGF23 serum levels; assay: Serum BAP, TRACP-5b and FGF23, multiple-dose study; format: in vivo, human (Japanese hemodialysis patients with SHPT)
Outline: as §2

[9] = Safety and tolerability, single-dose study; format: in vivo, human (Japanese hemodialysis patients with SHPT)
Outline: (§3)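 Safety was assessed descriptively from AEs, vital signs, clinical laboratory tests and 12-lead ECGs (centrally analyzed, QTc by Fridericia). Anti-drug antibodies were measured by validated ELISA. Hypocalcemia was defined as cCa < 7.5 mg/dl. Dosing was a single i.v. injection after dialysis (5, 10 or 20 mg), or 2.5 or 5 mg i.v. three times weekly for 4 weeks. Each dose cohort started only after the earlier cohorts met the safety criteria.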

[10] = Safety and tolerability, multiple-dose study; format: in vivo, human (Japanese hemodialysis patients with SHPT)
Outline: as §3

[11] = Antibodies against etelcalcetide, ELISA; format: in vivo, human (Japanese hemodialysis patients with SHPT); details: validated ELISA
[12] = cited from earlier work
[13] = M1, 2.5 mg, n = 7, geometric mean (95% confidence interval)
[14] = M2, 5 mg, n = 8, geometric mean (95% confidence interval)
[15] = 2.5 mg, M1, 2.5 mg i.v. 3 times weekly for 4 weeks, day 1 (first administration), n = 8, mean ± SD
[16] = 5 mg, M2, 5 mg i.v. 3 times weekly for 4 weeks, day 1, n = 8, mean ± SD
[17] = 5 mg, M2, 5 mg i.v. 3 times weekly for 4 weeks, day 27, n = 8, mean ± SD
[18] = 2.5 mg i.v. 3 times weekly for 4 weeks
[19] = 5 mg i.v. 3 times weekly for 4 weeks

CC(=O)N[C@H](CSSC[C@H](N)C(=O)O)C(=O)N[C@H](C)C(=O)N[C@H](CCCNC(=N)N)C(=O)N[C@H](CCCNC(=N)N)C(=O)N[C@H](CCCNC(=N)N)C(=O)N[C@H](C)C(=O)N[C@H](CCCNC(=N)N)C(N)=O [etelcalcetide, Etelcalcetide] showed an AUC(0-t) ([1]; 5 mg) of 1110 ± 360 ng·h/mL, a Cmax ([1]; 5 mg) of 236 ± 89 ng/mL and an AUC(0-t) ([1]; 10 mg) of 2550 ± 110 ng·h/mL. The Cmax ([1]; 10 mg) was 589 ± 88 ng/mL, the AUC(0-t) ([1]; 20 mg) was 5460 ± 680 ng·h/mL and the Cmax ([1]; 20 mg) was 999 ± 135 ng/mL. For the same molecule, the “AUClast ratio day 27/day 1” value [2, 13] was 3.05 (2.91–3.19) ^c, the “Cmax ratio day 27/day 1” value [2, 13] was 1.18 (0.86–1.62) ^c and the “AUClast ratio day 27/day 1” value [2, 14] was 3.20 (2.87–3.57) ^c. For the same molecule, the “Cmax ratio day 27/day 1” value [2, 14] was 1.09 (0.90–1.32) ^c, the AUC(0-t) [2, 15] was 600 ± 133 ng·h/mL and the AUC(0-t) ([2]; 2.5 mg, M1, 2.5 mg i.v. 3 times weekly for 4 weeks, day 27 (last administration), n = 7, mean ± SD) was 1830 ± 380 ng·h/mL. For the same molecule, the Cmax [2, 15] was 151 ± 56 ng/mL, the AUC(0-t) [2, 16] was 1200 ± 560 ng·h/mL and the AUC(0-t) [2, 17] was 3860 ± 1840 ng·h/mL. For the same molecule, the Cmax [2, 16] was 315 ± 89 ng/mL, the Cmax [2, 17] was 356 ± 143 ng/mL and the “Cmax at week 4 relative to the initial dose” value ([2]; multiple-dose study) was ≤ 1.18 times. For the same molecule, the “mean AUClast following day 27 injection relative to day 1 injection” value ([2]; multiple-dose study, discussion) was “approximately 3 times”, the “serum iPTH, mean maximum change from the baseline” value ([3]; single i.v. 5 mg) was −50.43% ± 12.63% and the “serum iPTH, mean maximum change from the baseline” value ([3]; single i.v. 10 mg) was −69.26% ± 11.35%. The “serum iPTH, percent change from the baseline” value ([3]; single i.v. 20 mg, at 56 hours) was “approximately −30%”, the “serum iPTH, percent change from the baseline at the end of the study or at study withdrawal” value [4, 18] was −26.25% ± 26.94% and the “serum iPTH, percent change from the baseline at the end of the study or at study withdrawal” value [4, 19] was −45.65% ± 20.06%. The “serum iPTH, percent change 30 minutes after injection” value ([4]; 2.5 mg i.v.) was −41.65% ± 19.36%, the “serum iPTH, percent change from baseline on day 3” value ([4]; 2.5 mg i.v.) was −24.25% ± 13.36% and the “serum iPTH, percent change 30 minutes after injection” value ([4]; 5 mg i.v.) was −58.60% ± 6.47%. The “serum iPTH, percent change from baseline on day 3” value ([4]; 5 mg i.v.) was −32.64% ± 18.20%, the “serum cCa, mean maximum change from the baseline” value (“serum cCa, mean maximum change” below) ([5]; single i.v. 5 mg) was −7.26% ± 3.48% and the “serum cCa, mean maximum change” value ([5]; single i.v. 10 mg) was −6.79% ± 5.86%. The “serum cCa, mean maximum change” value ([5]; single i.v. 20 mg) was −14.26% ± 6.01%, the “serum cCa, mean percent change from the baseline at the end of the study or at withdrawal” value [6, 18] was −7.05% ± 4.60% and the “serum cCa, mean percent change from the baseline at the end of the study or at withdrawal” value [6, 19] was −12.75% ± 4.88%. For the same molecule, the “serum P, percent change from the baseline at the end of the treatment or withdrawal” value [7, 18] was −14.68% ± 13.38%, the “serum P, percent change from the baseline at the end of the treatment or withdrawal” value [7, 19] was −13.79% ± 18.18% and the “serum P versus placebo” value ([7]; single-dose study, from 4 hours to day 4) was “remained lower”. For the same molecule, the “serum FGF23” value ([8]; day 29) was “tended to decrease”, the “serum BAP before hemodialysis” value ([8]; day 29, etelcalcetide groups) was “remained unchanged” and the “serum TRACP-5b” value ([8]; day 29, etelcalcetide groups) was “a trend toward decreases”. For the same molecule, the “serum FGF23” value ([8]; day 55) was “a trend toward a return to baseline levels”, the “serum BAP before hemodialysis” value ([8]; day 55, etelcalcetide groups) was “trends toward decreases” and the “serum TRACP-5b” value ([8]; day 55, etelcalcetide groups) was “a return to baseline”. The “patients with AEs” value ([9]; single i.v. 10 mg, 1 patient of 4 (APTT), considered unrelated to treatment) was 25.0%, the “hypocalcemia with cCa < 7.5 mg/dl” value ([9]; single i.v. 5, 10 or 20 mg) was “No patients developed hypocalcemia” and the “deaths or serious adverse events” value ([9]; single-dose study, 5, 10 or 20 mg i.v.) was “No deaths or serious adverse events (AEs) were reported”. The “patients with AEs” value ([10]; 2.5 mg i.v. 3 times weekly for 4 weeks, 7 patients of 8) was 87.5%, the “serious AE” value ([10]; 2.5 mg i.v. 3 times weekly, relationship to treatment not ruled out) was “cardiopulmonary arrest” and the “serious AE” value ([10]; 5 mg i.v. 3 times weekly) was “no serious AE was reported”. The “patients with AEs” value ([10]; 5 mg i.v. 3 times weekly for 4 weeks, 3 patients of 8) was 37.5%, the deaths ([10]; multiple-dose study) was “No deaths occurred” and the “hypocalcemia with serum cCa < 7.5 mg/dl” value ([10]; multiple-dose study, 2.5 or 5 mg i.v. 3 times weekly for 4 weeks) was “No patients experienced hypocalcemia”. For the same molecule, the antietelcalcetide antibodies ([11]; multiple-dose study) was “No antietelcalcetide antibodies were detected”, the antietelcalcetide antibodies ([11]; single-dose study) was “No antietelcalcetide antibodies were detected” and the tolerability ([12]; 3-times-weekly 5- and 10-mg doses for 4 weeks, non-Japanese patients) was “tolerable”. For the same molecule, the tolerability ([12]; single i.v. injection at 5 to 60 mg, non-Japanese SHPT patients) was “tolerable” and the tolerability ([12]; single injection of 5 mg, healthy Japanese subjects, ref unpublished data) was “tolerable”.
